# Measured values reported in paper PMC11327602 (Heliyon, 2024).
# Several values for one entry are separate records, joined by “and”; a condition that tells them apart may be missing. Equal values may be shown once.
# Tests used:
# [1] = target: jack bean urease (Canavalia ensiformis, UniProt P07374); assay: Urease inhibition assay; format: biochemical; conditions: for IC50: Enzyme (SEM ±) J.B Urease, IC50, mean ± SEM, 3 experiments
# [2] = target: Bacillus Pasteurii urease (Sporosarcina pasteurii, UniProt P41020); assay: Urease inhibition assay; format: biochemical; conditions: Enzyme (SEM ±) B.P Urease, IC50, mean ± SEM, 3 experiments
# Sequence of Bacillus Pasteurii urease (P41020 whole entry): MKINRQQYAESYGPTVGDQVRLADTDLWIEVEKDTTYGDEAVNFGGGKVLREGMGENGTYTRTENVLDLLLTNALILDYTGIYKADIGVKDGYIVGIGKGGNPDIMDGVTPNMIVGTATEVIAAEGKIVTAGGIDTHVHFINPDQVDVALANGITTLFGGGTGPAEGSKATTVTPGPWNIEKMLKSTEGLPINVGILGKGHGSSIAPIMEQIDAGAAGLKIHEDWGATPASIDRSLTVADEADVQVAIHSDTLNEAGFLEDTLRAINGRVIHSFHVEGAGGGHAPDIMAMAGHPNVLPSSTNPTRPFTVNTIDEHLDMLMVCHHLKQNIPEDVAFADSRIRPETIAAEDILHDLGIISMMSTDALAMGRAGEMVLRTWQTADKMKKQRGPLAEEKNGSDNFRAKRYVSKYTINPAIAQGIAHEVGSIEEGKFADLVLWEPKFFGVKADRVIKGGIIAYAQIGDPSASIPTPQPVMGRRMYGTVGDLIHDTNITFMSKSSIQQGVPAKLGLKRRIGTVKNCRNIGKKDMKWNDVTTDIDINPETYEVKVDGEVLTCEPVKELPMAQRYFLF
# Sequence of Bacillus Pasteurii urease (P41021 whole entry partner): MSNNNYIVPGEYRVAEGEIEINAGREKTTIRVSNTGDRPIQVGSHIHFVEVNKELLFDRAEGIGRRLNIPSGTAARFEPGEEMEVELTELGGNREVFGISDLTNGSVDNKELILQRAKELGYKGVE
# Sequence of Bacillus Pasteurii urease (P41022 whole entry partner): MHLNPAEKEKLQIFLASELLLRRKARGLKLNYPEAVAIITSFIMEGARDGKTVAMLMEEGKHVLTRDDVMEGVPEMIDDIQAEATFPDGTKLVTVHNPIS
# [3] = target: α-Glucosidase (Saccharomyces cerevisiae, UniProt P53341); assay: α-Glucosidase inhibition assay; format: biochemical
# Sequence of α-Glucosidase (P53341 whole entry): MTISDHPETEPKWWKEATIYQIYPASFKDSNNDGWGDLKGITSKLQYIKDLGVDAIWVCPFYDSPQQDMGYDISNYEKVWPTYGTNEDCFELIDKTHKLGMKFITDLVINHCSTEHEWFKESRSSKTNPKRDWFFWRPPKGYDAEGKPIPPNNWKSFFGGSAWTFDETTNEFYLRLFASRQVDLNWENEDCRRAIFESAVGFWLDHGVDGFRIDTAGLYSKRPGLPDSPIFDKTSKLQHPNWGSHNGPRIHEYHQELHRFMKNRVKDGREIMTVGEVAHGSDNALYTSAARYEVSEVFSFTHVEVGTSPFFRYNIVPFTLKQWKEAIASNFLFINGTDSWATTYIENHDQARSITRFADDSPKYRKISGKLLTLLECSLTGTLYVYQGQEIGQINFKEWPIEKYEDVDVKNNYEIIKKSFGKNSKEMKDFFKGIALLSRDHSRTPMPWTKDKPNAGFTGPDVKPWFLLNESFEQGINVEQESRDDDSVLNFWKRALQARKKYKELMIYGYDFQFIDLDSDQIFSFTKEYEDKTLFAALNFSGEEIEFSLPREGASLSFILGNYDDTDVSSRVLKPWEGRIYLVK
# In short: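 Test compound (200–800 μg/mL) pre-incubated 5 min at 37 °C with 2 % w/v starch (sucrose) solution in 0.2 M Tris buffer, pH 8.0. 5 mM p-nitrophenyl-α-D-glucopyranoside added intermittently, then α-glucosidase (1 U/mL), 40 min at 35 °C. Stopped with […]; absorbance read at 405 nm. % inhibition = (control − sample)/control × 100; samples above 50 % taken to IC50.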
# [4] = DPPH free radical scavenging activity; conditions: for IC50: read-out: DPPH scavenging IC50
# [5] = ABTS method; conditions: for IC50: read-out: ABTS scavenging IC50
# [6] = Superoxide anion scavenging assay; conditions: for IC50: read-out: superoxide anion scavenging IC50
# Sequence of jack bean urease (P07374 whole entry, looked up): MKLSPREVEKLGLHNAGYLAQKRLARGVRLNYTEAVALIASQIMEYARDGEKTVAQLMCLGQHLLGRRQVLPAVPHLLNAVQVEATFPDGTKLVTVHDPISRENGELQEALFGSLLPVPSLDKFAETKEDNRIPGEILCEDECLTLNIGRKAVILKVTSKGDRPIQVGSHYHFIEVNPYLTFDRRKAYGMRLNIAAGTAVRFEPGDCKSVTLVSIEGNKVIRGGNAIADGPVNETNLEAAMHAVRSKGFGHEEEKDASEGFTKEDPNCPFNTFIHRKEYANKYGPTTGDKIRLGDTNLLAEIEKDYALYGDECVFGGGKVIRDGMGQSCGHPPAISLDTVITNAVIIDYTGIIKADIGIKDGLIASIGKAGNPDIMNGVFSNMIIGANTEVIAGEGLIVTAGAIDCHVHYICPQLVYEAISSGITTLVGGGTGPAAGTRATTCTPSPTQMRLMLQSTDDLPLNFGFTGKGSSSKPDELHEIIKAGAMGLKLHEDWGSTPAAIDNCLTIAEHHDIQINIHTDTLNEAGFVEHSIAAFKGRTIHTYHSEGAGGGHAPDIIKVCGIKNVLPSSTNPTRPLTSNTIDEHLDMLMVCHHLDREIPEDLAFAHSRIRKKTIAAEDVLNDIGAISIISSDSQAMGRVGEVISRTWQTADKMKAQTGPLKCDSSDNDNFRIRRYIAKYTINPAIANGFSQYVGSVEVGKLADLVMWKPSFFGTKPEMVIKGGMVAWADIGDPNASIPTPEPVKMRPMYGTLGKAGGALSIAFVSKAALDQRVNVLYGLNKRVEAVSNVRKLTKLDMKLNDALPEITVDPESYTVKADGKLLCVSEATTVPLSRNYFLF
SMILES,Types of inhibition (urease) [1],IC50 [1] [µM],IC50 [2] [µM],Type of Inhibition (α-glucosidase and α-amylase) [3],IC50 [4],IC50 [5] [µM],IC50 [6],DPPH % Scavenging ([4]; 25 μM) [%],DPPH % Scavenging ([4]; 50 μM) [%],DPPH % Scavenging ([4]; 75 μM) [%],DPPH % Scavenging ([4]; 100 μM) [%],ABTS % Scavenging ([5]; 10 μM) [%],ABTS % Scavenging ([5]; 20 μM) [%],ABTS % Scavenging ([5]; 30 μM) [%],ABTS % Scavenging ([5]; 40 μM) [%],ABTS % Scavenging ([5]; 50 μM) [%],superoxide anion % scavenging ([6]; 25 μM) [%],superoxide anion % scavenging ([6]; 50 μM) [%],superoxide anion % scavenging ([6]; 75 μM) [%],superoxide anion % scavenging ([6]; 100 μM) [%],further results
"CN(c1nccs1)S(=O)(=O)c1ccc(Br)cc1 [Compound 35, 4-Bromo-N-methyl-N-(thiazol-2-yl)benzenesulfonamide]",Competitive,18.7,20.21 ± 0.19,Competitive,53.1 ± 0.11 µM,38.01 ± 0.13,~38 µM and 38 µM,28.1 ± 0.04,34.4 ± 0.8,61.5 ± 0.03,89.1 ± 0.6,33.02 ± 0.08,31.05 ± 0.01,43.01 ± 0.03,62.2 ± 0.09,105.13 ± 0.11,27 ± 0.12,53 ± 0.05,64 ± 0.04,89 ± 0.28,"inhibition against both enzymes (α-glucosidase and α-amylase), in words [3]: weak inhibition"
"CN(c1nccs1)S(=O)(=O)c1ccc([N+](=O)[O-])cc1 [Compound 39, N-Methyl-4-nitro-N-(thiazol-2-yl)benzenesulfonamide]",Non-competitive,38.17 ± 0.01,43.71 ± 0.13,Non-competitive,43.02 ± 0.13 µM,36.09 ± 0.15,54.1 ± 0.55 µM,15.04 ± 0.05,55.02 ± 0.08,77.08 ± 0.11,91.01 ± 0.34,24.02 ± 0.05,39.01 ± 0.3,47.06 ± 0.1,72.11 ± 0.09,102.03 ± 0.01,22.2 ± 0.01,48.5 ± 0.17,71.4 ± 0.34,93.8 ± 0.11,"inhibition against both enzymes (α-glucosidase and α-amylase), in words [3]: weak inhibition"

# The remaining compounds from weak to strong by IC50 [2], led by results:
Types of inhibition (urease) [1],IC50 [1] [µM],IC50 [2] [µM],Type of Inhibition (α-glucosidase and α-amylase) [3],IC50 [4],IC50 [5] [µM],IC50 [6],SMILES,DPPH % Scavenging ([4]; 25 μM) [%],DPPH % Scavenging ([4]; 50 μM) [%],DPPH % Scavenging ([4]; 75 μM) [%],DPPH % Scavenging ([4]; 100 μM) [%],ABTS % Scavenging ([5]; 10 μM) [%],ABTS % Scavenging ([5]; 20 μM) [%],ABTS % Scavenging ([5]; 30 μM) [%],ABTS % Scavenging ([5]; 40 μM) [%],ABTS % Scavenging ([5]; 50 μM) [%],superoxide anion % scavenging ([6]; 25 μM) [%],superoxide anion % scavenging ([6]; 50 μM) [%],superoxide anion % scavenging ([6]; 75 μM) [%],superoxide anion % scavenging ([6]; 100 μM) [%],further results
Competitive,24.31 ± 0.18,27.15 ± 0.14,Non-competitive,69.5 ± 0.1 µM,49.03 ± 0.15,67.6 ± 0.93 µM,"CN(c1nccs1)S(=O)(=O)c1ccc(F)cc1 [Compound 38, 4-Fluoro-N-methyl-N-(thiazol-2-yl)benzenesulfonamide]",21.3 ± 0.11,67.3 ± 0.2,89.3 ± 0.05,95.01 ± 0.9,13.2 ± 0.91,35.3 ± 0.42,41.2 ± 0.71,48.13 ± 0.11,79.3 ± 0.44,31.5 ± 0.11,45.01 ± 0.5,55.7 ± 0.5,92.5 ± 0.03,
Competitive,21.02 ± 0.21,25.4 ± 0.31,Non-competitive,57.1 ± 0.11 µM,34.11 ± 0.16,54 ± 0.15 µM,"CN(c1nccs1)S(=O)(=O)c1ccc(Cl)cc1 [Compound 37, 4-Chloro-N-methyl-N-(thiazol-2-yl)benzenesulfonamide]",19 ± 0.17,42.4 ± 0.8,66.8 ± 0.15,99.1 ± 0.21,30.22 ± 0.22,41.25 ± 0.11,48.01 ± 0.12,65.5 ± 0.07,99.03 ± 0.15,37 ± 0.21,43 ± 0.6,67 ± 0.03,99 ± 0.15,"inhibition against both enzymes (α-glucosidase and α-amylase), in words [3]: weak inhibition"
Competitive,14.06 ± 0.03,17.06 ± 0.03,Non-competitive,~49.3 µM and 49.3 µM,45.07 ± 0.09,57.1 ± 0.09 µM,"CN(c1nccs1)S(=O)(=O)c1ccccc1 [Compound 36, N-Methyl-N-(thiazol-2-yl)benzenesulfonamide]",25.3 ± 0.07,65.5 ± 0.12,88.3 ± 0.11,93.8 ± 0.09,23.2 ± 0.11,37.5 ± 0.2,48.3 ± 0.21,65.5 ± 0.01,87.5 ± 0.05,20.6 ± 0.11,43.6 ± 0.12,65.1 ± 0.5,87.5 ± 0.08,"inhibition against both enzymes (α-glucosidase and α-amylase), in words [3]: weak inhibition"
